Experimental data reported in ChEMBL document CHEMBL1681706, “Design and synthesis of novel CCR2 antagonists: investigation of non-aryl/heteroaryl binding motifs” (Bioorg Med Chem Lett, 2011).

Tests used:
[1] = target: T1, C-C chemokine receptor type 2 (Homo sapiens, UniProt P41597); experiment: Displacement of [125I]MCP1 from human CCR2 preincubated 1 hrs by human whole cell binding assay
How it was run: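 Human CCR2 whole cell binding, with compound preincubated for 1 h before the binding read-out.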
Target sequence in this assay (P41597 whole entry): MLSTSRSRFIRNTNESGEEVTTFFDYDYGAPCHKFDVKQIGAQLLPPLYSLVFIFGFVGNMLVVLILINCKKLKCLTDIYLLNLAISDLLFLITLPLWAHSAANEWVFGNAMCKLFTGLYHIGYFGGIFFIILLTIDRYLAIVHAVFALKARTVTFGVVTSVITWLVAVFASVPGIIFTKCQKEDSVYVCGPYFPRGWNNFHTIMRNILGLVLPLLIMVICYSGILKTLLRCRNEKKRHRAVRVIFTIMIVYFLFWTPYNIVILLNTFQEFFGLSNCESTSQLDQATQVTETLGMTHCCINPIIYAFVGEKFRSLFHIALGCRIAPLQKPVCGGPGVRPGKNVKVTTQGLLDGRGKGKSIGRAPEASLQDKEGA

hERG (KCNH2) = hERG (KCNH2) (Homo sapiens, UniProt Q12809); experiment: Displacement of dofetilide from human ERG at 10 uM; conditions: probe dofetilide
Chain of hERG (KCNH2) (Q12809 whole entry): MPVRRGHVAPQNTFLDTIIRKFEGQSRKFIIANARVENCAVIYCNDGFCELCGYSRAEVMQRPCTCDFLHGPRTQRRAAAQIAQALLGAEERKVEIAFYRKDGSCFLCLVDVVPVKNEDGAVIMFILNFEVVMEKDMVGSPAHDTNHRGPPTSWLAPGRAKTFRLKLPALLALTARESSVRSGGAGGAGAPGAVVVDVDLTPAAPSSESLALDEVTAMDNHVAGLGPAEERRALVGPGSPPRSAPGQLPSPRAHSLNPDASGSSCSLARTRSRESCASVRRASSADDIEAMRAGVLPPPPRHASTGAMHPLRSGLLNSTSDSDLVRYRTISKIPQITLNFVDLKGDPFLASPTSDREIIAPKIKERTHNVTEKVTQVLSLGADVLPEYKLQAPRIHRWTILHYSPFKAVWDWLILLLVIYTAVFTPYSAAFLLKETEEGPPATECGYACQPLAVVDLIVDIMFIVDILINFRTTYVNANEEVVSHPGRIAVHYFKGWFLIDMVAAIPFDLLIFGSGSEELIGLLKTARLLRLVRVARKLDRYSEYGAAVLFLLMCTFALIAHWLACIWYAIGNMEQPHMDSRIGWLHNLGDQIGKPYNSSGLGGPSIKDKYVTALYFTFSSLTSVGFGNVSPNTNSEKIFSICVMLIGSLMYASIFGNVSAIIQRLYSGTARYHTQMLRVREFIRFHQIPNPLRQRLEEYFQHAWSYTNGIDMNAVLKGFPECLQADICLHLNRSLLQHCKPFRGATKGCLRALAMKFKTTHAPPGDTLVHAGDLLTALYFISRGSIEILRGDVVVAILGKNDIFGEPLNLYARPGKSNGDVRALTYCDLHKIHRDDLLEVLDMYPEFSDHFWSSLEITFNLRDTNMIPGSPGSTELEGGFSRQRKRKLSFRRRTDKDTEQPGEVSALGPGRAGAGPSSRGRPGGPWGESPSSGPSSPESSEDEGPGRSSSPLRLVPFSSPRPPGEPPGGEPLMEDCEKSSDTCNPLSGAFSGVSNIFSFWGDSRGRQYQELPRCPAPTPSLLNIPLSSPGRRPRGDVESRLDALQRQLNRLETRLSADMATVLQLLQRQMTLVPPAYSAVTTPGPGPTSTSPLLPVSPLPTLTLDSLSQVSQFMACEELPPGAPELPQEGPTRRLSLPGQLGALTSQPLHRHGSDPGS
How it was run: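 hERG dofetilide assay, read out as percent inhibition at a single concentration of test compound.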

[2] = Half life in human liver microsomes at 1 uM; format: ADME, Microsome
How it was run: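 Human liver microsome stability test, read out as half-life (t1/2, min) after a single low dose of compound.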

[3] = target: T1, C-C chemokine receptor type 2; experiment: Displacement of [125I]MCP1 from human CCR2 at 0.30 uM preincubated 30 mins by human whole cell binding assay
Target sequence in this assay (P41597 whole entry, looked up): as the sequence (P41597 whole entry) above

[4] = target: T1, C-C chemokine receptor type 2; experiment: Displacement of [125I]MCP1 from human CCR2 preincubated 30 mins by human whole cell binding assay
How it was run: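 Whole cell binding to human CCR2, with a 30 min preincubation with compound.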
Target sequence in this assay (P41597 whole entry): as above

[5] = target: T1, C-C chemokine receptor type 2; experiment: Displacement of [125I]MCP1 from human CCR2 at 0.30 uM by human whole cell binding assay
Target sequence in this assay (P41597 whole entry, looked up): as the sequence (P41597 whole entry) above

[6] = Apparent permeability from basolateral to apical side of MDCK cells; format: ADME, cell-based, Canis lupus familiaris; conditions: dog
[7] = Efflux ratio of permeability from basolateral to apical over apical to basolateral side of MDCK cells; format: ADME, cell-based, Canis lupus familiaris; conditions: dog
[8] = Apparent permeability from apical to basolateral side of MDCK cells; format: ADME, cell-based, Canis lupus familiaris; conditions: dog
[9] = target: T1, C-C chemokine receptor type 2; experiment: Displacement of [125I]MCP1 from human CCR2 at 0.30 uM preincubated 1 hr by human whole cell binding assay
Target sequence in this assay (P41597 whole entry, looked up): as the sequence (P41597 whole entry) above

SMILES | IC50 [1] [nM] | half-life at 1 µM [2] [h] | IC50 [4] [nM] | inhibition at 10 µM (hERG (KCNH2)) [%] | other results
CC(C)[C@]1(C(=O)N2C[C@@H]3C[C@H]2CN3C(=O)C2CCC2)CC[C@@H](NC2CCOCC2)C1 | 32 | > 2 | – | 6 | –
CC(C)[C@]1(C(=O)N2C[C@@H]3C[C@H]2CN3C(=O)C(C)(C)C)CC[C@@H](NC2CCOCC2)C1 | – | > 2 | – | 2 | Activity [3]: 23%
CCC(=O)N1C[C@@H]2C[C@H]1CN2C(=O)[C@@]1(C(C)C)CC[C@@H](NC2CCOCC2)C1 | – | > 2 | – | 6 | Activity [3]: 28%
CO[C@@H]1COCC[C@@H]1N[C@@H]1CC[C@@](C(=O)N2CCN(C(=O)OC(C)(C)C)CC2)(C(C)C)C1 | 251 | – | – | – | –
CC(C)[C@]1(C(=O)N2CCN(C(=O)OC(C)(C)C)CC2)CC[C@@H](NC2CCOCC2)C1 | – | – | – | – | Activity [5]: 24%
CC(C)C(=O)N1C[C@@H]2C[C@H]1CN2C(=O)[C@@]1(C(C)C)CC[C@@H](NC2CCOCC2)C1 | – | > 2 | – | 3.7 | Activity [3]: 40%
CC(C)[C@]1(C(=O)N2C[C@@H]3C[C@H]2CN3C(=O)OC(C)(C)C)CC[C@@H](NC2CCOCC2)C1 | 5 | > 2 | – | 4.8 | –
CC(=O)N1C[C@@H]2C[C@H]1CN2C(=O)[C@@]1(C(C)C)CC[C@@H](NC2CCOCC2)C1 | – | > 2 | – | 0 | Activity [3]: 1%
CO[C@@H]1COCC[C@@H]1N[C@@H]1CC[C@@](C(=O)N2C[C@@H]3C[C@H]2CN3C(=O)C2CCC2)(C(C)C)C1 | 11.7 | > 2 | – | 4 | –
CC(C)[C@]1(C(=O)N2C[C@@H]3C[C@H]2CN3C(=O)C2CCOCC2)CC[C@@H](NC2CCOCC2)C1 | – | > 2 | – | 0 | Activity [3]: 46%
CC(C)[C@]1(C(=O)N2C[C@@H]3C[C@H]2CN3C(=O)C2CCCCC2)CC[C@@H](NC2CCOCC2)C1 | – | 1.55 | 11.6 | 4 | –
CC(C)[C@]1(C(=O)N2C[C@@H]3C[C@H]2CN3C(=O)CC(C)(C)C)CC[C@@H](NC2CCOCC2)C1 | 36.9 | > 2 | – | 5.7 | –
CO[C@@H]1COCC[C@@H]1N[C@@H]1CC[C@@](C(=O)N2C[C@@H]3C[C@H]2CN3C(=O)c2ccccc2)(C(C)C)C1 | 6.5 | 1.57 | 12 | 7.8 | –
CO[C@@H]1COCC[C@@H]1N[C@@H]1CC[C@@](C(=O)N2C[C@@H]3C[C@H]2CN3C(=O)C2CCCC2)(C(C)C)C1 | 8.5 | > 2 | 11.1 | 6.7 | –
CC(C)[C@]1(C(=O)N2C[C@@H]3C[C@H]2CN3C(=O)C2CC2)CC[C@@H](NC2CCOCC2)C1 | – | > 2 | 130 | 2.3 | –
CC(C)[C@]1(C(=O)N2C[C@@H]3C[C@H]2CN3C(=O)C2CCCC2)CC[C@@H](NC2CCOCC2)C1 | 12.2 | > 2 | – | 2 | –

Second part, led by results:

IC50 [1] [nM] | half-life at 1 µM [2] [h] | IC50 [4] [nM] | SMILES | inhibition at 10 µM (hERG (KCNH2)) [%] | other results
4.2 | 0.62 | – | CC(C)[C@]1(C(=O)N2C[C@@H]3C[C@H]2CN3C(=O)OC(C)(C)C)CC[C@@H](NC2CCOCC2F)C1 (stereo partly specified) | 6 | –
– | 0.35 | 38.4 | CC(C)[C@]1(C(=O)N2C[C@@H]3C[C@H]2CN3C(=O)C2CCC2)CC[C@@H](NC2CCOCC2F)C1 (stereo partly specified) | 17 | –
– | 1.77 | 28 | CC(C)[C@]1(C(=O)N2C[C@@H]3C[C@H]2CN3C(=O)NC(C)(C)C)CC[C@@H](NC2CCOCC2F)C1 (stereo partly specified) | 0 | –
– | – | 75.9 | CC(C)[C@]1(C(=O)N2C[C@@H]3C[C@H]2CN3C(=O)N2CCCCC2)CC[C@@H](NC2CCOCC2F)C1 (stereo partly specified) | 0 | –
– | 0.283 | 3.1 | CC(C)[C@]1(C(=O)N2C[C@@H]3C[C@H]2CN3C(=O)OC2CCCC2)CC[C@@H](NC2CCOCC2F)C1 (stereo partly specified) | 0 | –
2.9 | > 2 | – | CO[C@@H]1COCC[C@@H]1N[C@@H]1CC[C@@](C(=O)N2C[C@@H]3C[C@H]2CN3C(=O)OC(C)(C)C)(C(C)C)C1 | 0 | –
– | 1.3 | 3.5 | CC(OC(=O)N1C[C@@H]2C[C@H]1CN2C(=O)[C@@]1(C(C)C)CC[C@@H](NC2CCOCC2)C1)C(F)(F)F (stereo partly specified) | 2 | –
– | > 2 | 13.9 | CC(C)[C@]1(C(=O)N2C[C@@H]3C[C@H]2CN3C(=O)C2CCCC2)CC[C@@H](NC2CCOCC2F)C1 (stereo partly specified) | 3 | –
– | 0.467 | 4.3 | CC(C)COC(=O)N1C[C@@H]2C[C@H]1CN2C(=O)[C@@]1(C(C)C)CC[C@@H](NC2CCOCC2F)C1 (stereo partly specified) | 0 | –
– | > 2 | 14.6 | CC(C)[C@]1(C(=O)N2C[C@@H]3C[C@H]2CN3C(=O)CCC(F)(F)F)CC[C@@H](NC2CCOCC2)C1 | 1 | –
– | – | 17.5 | CC(C)[C@]1(C(=O)N2C[C@@H]3C[C@H]2CN3C(=O)c2ccccc2)CC[C@@H](NC2CCOCC2F)C1 (stereo partly specified) | 0 | –
– | 0.8 | 14.7 | CC(C)[C@]1(C(=O)N2C[C@@H]3C[C@H]2CN3C(=O)CC2CCCC2)CC[C@@H](NC2CCOCC2F)C1 (stereo partly specified) | 3 | –
– | 0.917 | 15.2 | CC(C)[C@]1(C(=O)N2C[C@@H]3C[C@H]2CN3C(=O)C2CCCCC2)CC[C@@H](NC2CCOCC2F)C1 (stereo partly specified) | 0 | –
– | 1.27 | 39.5 | CC(C)[C@]1(C(=O)N2C[C@@H]3C[C@H]2CN3C(=O)CC(C)(C)C)CC[C@@H](NC2CCOCC2F)C1 (stereo partly specified) | 0 | –
– | > 2 | 17.3 | CC(C)[C@]1(C(=O)N2C[C@@H]3C[C@H]2CN3C(=O)CCC(F)(F)F)CC[C@@H](NC2CCOCC2F)C1 (stereo partly specified) | 5 | Papp B→A [6]: 5.3 ×10⁻⁶ cm/s; efflux ratio [7]: 0.6; Papp A→B [8]: 8.35 ×10⁻⁶ cm/s
– | 0.433 | 3.2 | CC(OC(=O)N1C[C@@H]2C[C@H]1CN2C(=O)[C@@]1(C(C)C)CC[C@@H](NC2CCOCC2F)C1)C(F)(F)F (stereo partly specified) | 3 | –
– | > 2 | 12.8 | CC(CC(=O)N1C[C@@H]2C[C@H]1CN2C(=O)[C@@]1(C(C)C)CC[C@@H](NC2CCOCC2F)C1)C(F)(F)F (stereo partly specified) | 0 | Papp B→A [6]: 10.2 ×10⁻⁶ cm/s; efflux ratio [7]: 0.8; Papp A→B [8]: 11.8 ×10⁻⁶ cm/s
17 | > 2 | 24.2 | CO[C@@H]1COCC[C@@H]1N[C@@H]1CC[C@@](C(=O)N2C[C@@H]3C[C@H]2CN3C(=O)CC(C)(C)C)(C(C)C)C1 | 0 | –
– | > 2 | – | CO[C@@H]1COCC[C@@H]1N[C@@H]1CC[C@@](C(=O)N2C[C@@H]3C[C@H]2CN3C(=O)C(C)(C)C)(C(C)C)C1 | 6 | Activity [9]: 40%
– | > 2 | 13 | CC(CC(=O)N1C[C@@H]2C[C@H]1CN2C(=O)[C@@]1(C(C)C)CC[C@@H](NC2CCOCC2)C1)C(F)(F)F (stereo partly specified) | 5 | –
